A1 apoptosis 2 – blocks A1, raising caspase activity; MEF A1-2A-BIM cells, caspase-Glo luminescence, 3 h; percent of clofoctol response, DMSO zero; caspase activation, % (no concentration beside the values); 24,000 tested, under 10 active; in the data active = caspase activation above about 5.9%
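Test system – A1-2A-BIM-expressing MEF cells · Input – 2500 cells/well · Medium – RPMI-1640 growth medium with 10% FBS · Compound dosing – 50 nL pinned compound · Timing – 3 h compound exposure at 37 °C · Technique – Caspase-Glo luminescence (DEVD substrate) · Evaluation – Caspase-3/7 activity from luminescence increase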
INS-1E ATP HTS – INS-1E beta cell protection from cytokine death; INS-1E cytokine-induced death, ATP luminescence, 48 h; normalised: neutral wells 0, positive control 100; hit rate 0.1% among 20,000; protection from cytokine-induced ATP loss, % at 10 µM;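 active = mean replicate protection from cytokine-induced ATP loss at least 50% and at least 75% of replicates each reaching 50%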
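Test system: INS-1E rat cells | Quantity: 8000 cells per well | Medium: Phenol-red-free RPMI with 5% fetal bovine serum | Reagent: Cytokine cocktail of IFN-γ, TNF-α and IL-1β | Doses: One compound concentration, pin transfer | Timing: 48 h co-treatment, 10 min post-lysis read | Technique: Luminescent ATP assay (CellTiter-Glo)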
T cruzi HTS – blocks T. cruzi growth inside host cells; activity score (inhibition), % at 5.01 µM; hit rate 4.9% among 22,000; intracellular Trypanosoma cruzi in host cells, plate reader; in the data active = activity score above about 55%;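 also: parasites and compound incubated about four days before reading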
Of the large screens only hits and unclear results are named; the others gave an inactive call. The entries come from a sample that favours hits as a whole.

C[C@H](CO)N1C[C@H](C)[C@H](CN(C)C(=O)Nc2cccc3ccccc23)Oc2ncc(-c3ccc(F)cc3)cc2C1=O	none
C[C@@H]1CN([C@@H](C)CO)C(=O)c2cccc(NC(=O)Nc3ccc(F)cc3)c2O[C@H]1CN(C)S(=O)(=O)c1cn(C)cn1	none
Cc1noc(C)c1S(=O)(=O)N(C)C[C@H]1Oc2ccc(NC(=O)Nc3ccc(C(F)(F)F)cc3)cc2CC(=O)N([C@@H](C)CO)C[C@H]1C	T cruzi HTS 66
C[C@@H]1CN([C@H](C)CO)C(=O)c2cccc(NS(=O)(=O)c3ccccc3)c2O[C@@H]1CN(C)C(=O)NC1CCCCC1	none
Cc1noc(C)c1NC(=O)N(C)C[C@@H]1Oc2ccc(NC(=O)Cn3cnnn3)cc2C(=O)N([C@H](C)CO)C[C@@H]1C	none
Cc1ccccc1/C=N/NC(=O)c1cccc(C(=O)NO)c1	none
C[C@@H]1CN([C@@H](C)CO)C(=O)c2cc(NC(=O)Nc3ccc(C(F)(F)F)cc3)ccc2O[C@H]1CN(C)S(=O)(=O)c1ccc(F)cc1	none
O=C(CCCCCCC(=O)Nc1ccccc1O)N/N=C/C1=CCCCC1	none
C[C@@H]1CCCCO[C@H](CN(C)Cc2ccc(C(F)(F)F)cc2)[C@@H](C)CN([C@H](C)CO)C(=O)c2cc(NC(=O)Nc3ccccc3)ccc2O1	T cruzi HTS 67
COc1ccc(NC(=O)Nc2ccc3c(c2)CC(=O)N([C@@H](C)CO)C[C@H](C)[C@@H](CN(C)Cc2ccc(C(F)(F)F)cc2)O3)cc1	T cruzi HTS 74 (no result: A1 apoptosis 2)
O=C(N/N=C/c1cccnc1Cl)c1ccccc1O	none (no result: A1 apoptosis 2)
C[C@H]1CN([C@@H](C)CO)C(=O)c2cccc(NS(=O)(=O)c3ccccc3)c2O[C@@H]1CN(C)Cc1ccc(Oc2ccccc2)cc1	none
COc1cc(/C=N/NC(=O)c2cccc(C(=O)NO)c2)c(Br)cc1O	none
Cc1ccc(S(=O)(=O)Nc2ccc3c(c2)CC(=O)N([C@@H](C)CO)C[C@H](C)[C@@H](CN(C)S(=O)(=O)c2cccs2)O3)cc1	none
C[C@@H]1CCCCO[C@H](CN(C)CC2CCCCC2)[C@H](C)CN([C@H](C)CO)C(=O)c2cc(NC(=O)Nc3ccc4c(c3)OCO4)ccc2O1	none (no result: INS-1E ATP HTS, T cruzi HTS)
C[C@@H]1CN([C@@H](C)CO)C(=O)c2cc(NS(=O)(=O)c3ccccc3)ccc2O[C@@H]1CN(C)Cc1ccc(-c2ccccc2)cc1	none (no result: A1 apoptosis 2)
C[C@H](CO)N1C[C@H](C)[C@H](CN(C)Cc2ccc(C(=O)O)cc2)Oc2c(NC(=O)Nc3ccc(C(F)(F)F)cc3)cccc2C1=O	none
C[C@@H]1CN([C@H](C)CO)C(=O)c2cc(NC(=O)Cc3cn(C)c4ccccc34)ccc2O[C@@H]1CN(C)Cc1ccc(Cl)c(Cl)c1	T cruzi HTS 79 (no result: A1 apoptosis 2)
COc1ccc(NC(=O)N(C)C[C@@H]2Oc3ccc(NS(=O)(=O)c4cn(C)cn4)cc3CC(=O)N([C@H](C)CO)C[C@@H]2C)cc1	none
Cc1ccc(S(=O)(=O)N(C)C[C@@H]2Oc3ccc(NC(=O)c4ccncc4)cc3C(=O)N([C@H](C)CO)C[C@@H]2C)cc1	T cruzi HTS 63 (no result: A1 apoptosis 2)
C[C@@H]1CN([C@H](C)CO)C(=O)Cc2cc(NC(=O)Cc3cn(C)c4ccccc34)ccc2O[C@H]1CN(C)Cc1ccc(Cl)c(Cl)c1	T cruzi HTS 63 (no result: A1 apoptosis 2)
C[C@H]1CN([C@@H](C)CO)C(=O)c2cc(NS(=O)(=O)c3ccccc3)ccc2O[C@@H]1CN(C)Cc1ccc(-c2ccccc2)cc1	T cruzi HTS 67
C[C@H](CO)N1C[C@H](C)[C@H](CN(C)C(=O)NC2CCCCC2)Oc2c(NC(=O)Nc3cccc4ccccc34)cccc2C1=O	T cruzi HTS 63
C[C@H]1CN([C@@H](C)CO)C(=O)Cc2cc(N(C)C)ccc2O[C@@H]1CN(C)Cc1ccc(C(F)(F)F)cc1	T cruzi HTS 73.8
C[C@@H]1CN([C@@H](C)CO)C(=O)c2cccc(NS(C)(=O)=O)c2O[C@@H]1CN(C)C(=O)Nc1ccccc1	none (no result: INS-1E ATP HTS, T cruzi HTS)
COc1ccc(CN(C)C[C@@H]2OCCCC[C@H](C)Oc3ccc(NS(=O)(=O)c4c(C)noc4C)cc3C(=O)N([C@@H](C)CO)C[C@H]2C)cc1	none (no result: INS-1E ATP HTS, T cruzi HTS)
C[C@@H]1CCCCO[C@H](CN(C)CC2CCCCC2)[C@@H](C)CN([C@H](C)CO)C(=O)c2cc(NC(=O)Nc3ccc(C(F)(F)F)cc3)ccc2O1	T cruzi HTS 70

Assay outcomes deposited in PubChem BioAssay by Broad Institute.
